Test results reported in PMC7860060 (ACS Omega, 2021).
Entries after “also recorded” stand apart in the source; their conditions may differ. Where no end group is shown, it is not given here.

Key:
[1] = Water solubility of peptides; type: physicochemical; settings: peptide excluded from synthesis for ITC; 'would be' marginally soluble
cHSA = cHSA (Homo sapiens, UniProt P02768); test: ITC titration of peptide into cHSA of different levels of carbamylation; type: binding
[2] = biological target: anti-Hcit (anti-carbamylation (homocitrulline) polyclonal antibody); test: ITC titration of peptide into anti-Hcit; type: binding, rabbits; settings: peptide into solution containing only anti-Hcit, 25 °C, 0.01 M PBS pH 7.4 containing 50% glycerol and 0.02% NaN3 (control test)
[3] = biological target: carbamylated HSA (cHSA-1) (Homo sapiens, UniProt P02768); test: ITC titration of peptide into cHSA-1; type: binding; settings: pH 7.4
native Fgn (fibrinogen) = test: ITC titration of peptide into native Fgn; type: binding, bovine; settings: peptide 0.21 mM into Fgn 4 μM, 0.1 M sodium phosphate pH 7.4, 25 °C
Procedure, shortened: (§1)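 Bovine plasma fibrinogen was used either native or carbamylated by stirring 0.008 mM protein with 0.1 M sodium cyanate in 0.1 M phosphate pH 7.4 at room temperature for 2 days. Cell held 4 μM protein; peptide titrant was 0.21 mM; both were in 0.1 M sodium phosphate pH 7.4. 50 injections 200 s apart, 150 rpm, 25 °C. Dilution heat subtracted, independent-model fit, repeated at least twice.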

[4] = biological target: carbamylated HSA (cHSA-3) (Homo sapiens, UniProt P02768); test: ITC titration of peptide into cHSA-3; type: binding; settings: pH 7.4
[5] = biological target: T1, carbamylated fibrinogen (cFgn) (Bos taurus, UniProt P02672+P02676+P12799, DEL436-444); test: ITC titration of peptide into cFgn; type: binding, bovine
T1 sequence (P02672 20-615): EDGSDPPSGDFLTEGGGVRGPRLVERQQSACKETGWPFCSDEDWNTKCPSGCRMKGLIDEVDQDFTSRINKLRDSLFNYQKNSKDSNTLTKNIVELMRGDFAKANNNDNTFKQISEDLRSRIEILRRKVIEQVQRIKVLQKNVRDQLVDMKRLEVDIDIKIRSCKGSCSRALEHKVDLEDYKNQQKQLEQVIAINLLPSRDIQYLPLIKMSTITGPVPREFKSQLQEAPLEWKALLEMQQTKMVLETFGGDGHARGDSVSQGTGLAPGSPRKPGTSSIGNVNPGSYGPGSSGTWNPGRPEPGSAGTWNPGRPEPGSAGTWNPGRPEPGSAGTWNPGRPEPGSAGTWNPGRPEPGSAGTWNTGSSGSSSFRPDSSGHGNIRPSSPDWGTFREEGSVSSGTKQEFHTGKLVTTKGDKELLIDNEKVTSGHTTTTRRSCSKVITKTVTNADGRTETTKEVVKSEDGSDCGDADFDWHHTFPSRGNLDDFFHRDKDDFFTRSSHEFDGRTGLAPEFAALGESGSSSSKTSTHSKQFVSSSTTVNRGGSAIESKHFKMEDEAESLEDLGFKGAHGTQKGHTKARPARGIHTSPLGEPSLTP
T1 sequence (P02676 1-468): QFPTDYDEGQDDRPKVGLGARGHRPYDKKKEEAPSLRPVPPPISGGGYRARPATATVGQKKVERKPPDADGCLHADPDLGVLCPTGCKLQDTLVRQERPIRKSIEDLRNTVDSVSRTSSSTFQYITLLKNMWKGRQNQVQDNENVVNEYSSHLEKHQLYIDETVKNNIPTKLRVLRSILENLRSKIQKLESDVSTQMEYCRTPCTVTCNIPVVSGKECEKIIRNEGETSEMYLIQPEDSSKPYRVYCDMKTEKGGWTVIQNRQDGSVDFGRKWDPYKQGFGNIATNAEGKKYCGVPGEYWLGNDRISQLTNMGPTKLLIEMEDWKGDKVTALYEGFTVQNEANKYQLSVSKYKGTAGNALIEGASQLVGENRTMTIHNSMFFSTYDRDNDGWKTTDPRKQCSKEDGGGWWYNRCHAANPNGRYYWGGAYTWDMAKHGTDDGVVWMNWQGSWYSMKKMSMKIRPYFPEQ
T1 sequence (P12799 25-435 limits assumed): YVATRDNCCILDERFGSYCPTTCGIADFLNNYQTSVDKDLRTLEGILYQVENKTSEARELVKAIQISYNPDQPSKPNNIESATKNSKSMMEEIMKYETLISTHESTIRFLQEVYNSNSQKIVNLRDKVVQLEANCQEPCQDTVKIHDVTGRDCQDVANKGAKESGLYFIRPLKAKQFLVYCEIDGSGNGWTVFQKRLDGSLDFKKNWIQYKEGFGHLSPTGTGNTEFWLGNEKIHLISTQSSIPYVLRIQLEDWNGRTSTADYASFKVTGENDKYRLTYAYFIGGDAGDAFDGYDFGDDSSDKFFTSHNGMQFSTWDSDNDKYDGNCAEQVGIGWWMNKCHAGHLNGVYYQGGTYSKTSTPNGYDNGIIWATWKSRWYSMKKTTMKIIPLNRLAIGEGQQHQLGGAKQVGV
Procedure, shortened: as §1

native HSA = native HSA (Homo sapiens, UniProt P02768); test: ITC titration of peptide into native HSA; type: binding; settings: 0.1 M sodium phosphate pH 7.4, 25 °C
native HSA, sequence (P02768 25-609): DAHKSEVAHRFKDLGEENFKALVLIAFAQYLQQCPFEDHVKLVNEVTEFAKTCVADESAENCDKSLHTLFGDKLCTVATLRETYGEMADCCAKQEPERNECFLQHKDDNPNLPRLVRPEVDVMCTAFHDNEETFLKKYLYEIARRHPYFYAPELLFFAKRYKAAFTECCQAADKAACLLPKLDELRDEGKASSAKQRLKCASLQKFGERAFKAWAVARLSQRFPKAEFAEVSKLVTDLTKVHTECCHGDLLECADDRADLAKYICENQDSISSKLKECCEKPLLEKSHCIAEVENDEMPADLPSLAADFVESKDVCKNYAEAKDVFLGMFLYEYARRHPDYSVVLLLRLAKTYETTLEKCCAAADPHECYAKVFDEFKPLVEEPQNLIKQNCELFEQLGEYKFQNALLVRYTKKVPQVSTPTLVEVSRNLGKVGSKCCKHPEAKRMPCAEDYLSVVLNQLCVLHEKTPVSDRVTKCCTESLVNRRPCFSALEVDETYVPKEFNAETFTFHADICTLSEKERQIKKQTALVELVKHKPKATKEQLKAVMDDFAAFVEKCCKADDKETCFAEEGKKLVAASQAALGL

[6] = biological target: carbamylated HSA (cHSA-2) (Homo sapiens, UniProt P02768); test: ITC titration of peptide into cHSA-2; type: binding
[7] = biological target: Carbamylated human serum albumin, Hcit% 2.7 (cHSA-2) (human) (UniProt P02768); test: ITC
[8] = biological target: Albumin from human serum (native HSA) (human, UniProt P02768 25-609); test: ITC
Albumin from human serum (native HSA), sequence (P02768 25-609): as above

[9] = biological target: Anti-carbamylation (homocitrulline) polyclonal antibody (anti-Hcit) (rabbit); test: ITC

cHSA, sequence (P02768 25-609): as above

With WPARTSAPFTNS [cH2-p3] the “aqueous solubility (expected)” value [1] was “marginally soluble”.

With TPTIAIAQYNKW [cH2-p5] the “aqueous solubility (expected)” value [1] was “marginally soluble”.

In the case of GSAARTISPSLL [cH2-p1], the Kd (cHSA) is reported as about 100 µM, the “binding thermodynamics (sign of heat), HSA/cHSA” value (cHSA; ITC titration peaks, HSA/cHSA, pH 7.4, 25 °C) is reported as “exothermic” and the “influence of extent of carbamylation on binding affinity” value (cHSA; ITC, cHSA-1, cHSA-2, cHSA-3) is reported as “difference in surface charge did not seem to affect the binding affinity; also recorded: not found to be influenced by the extent of carbamylation”. For the same molecule, the Kd [2] was 1000 µM, the Kd [3] was 120 µM and the “binding to native Fgn (ITC)” value (native Fgn (fibrinogen)) was “not binding to native Fgn at all”. The Kd [4] was 99 µM, the Kd [5] was 84 µM and the “binding thermodynamics (sign of heat), cFgn” value ([5]; ITC titration peaks, pH 7.4, 25 °C) was “endothermic”. For the same molecule, the “binding to carbamylated versus native fibrinogen (ITC)” value ([5]; cFgn versus native Fgn) was “binding specificity to carbamylated fibrinogen (cFgn); also recorded: found to bind cFgn over the native protein”, the “binding to HSA in words (ITC)” value (native HSA) was “too weak to produce an obvious titration curve” and the “Kd to cHSA relative to Kd to native HSA” value ([6]; ITC, comparison with native HSA) was “almost 1 order of magnitude lower than its Kd to native HSA”. For the same molecule, the “binding affinity for cHSA versus HSA (ITC and ELISA)” value ([6]; both ITC and ELISA results) was “consistently higher binding affinity for cHSA than HSA” and the Kd ([6]; pH 7.4) was 97 µM.

Work on AHPHSDKLVPPR [cH2-p4 peptide (synthetic)] yielded a Kd [7] of 130 µM.

Molecule TLGLRPVPVATT [cH2-p6 peptide (synthetic)] has a Kd [7] of 200 µM.

In the case of GSAARTISPSLL [cH2-p1 peptide (synthetic)], the Kd [8] is reported as 1000 µM and the Kd [9] is reported as 1000 µM.
